OX1R antag-1: human HCRTR1 antagonism; O43613; inhibition, % at 5 µM; CHO/OX1R cells, Fluo-8 calcium fluorescence, orexin A; AID 434989; hit rate 0.43% among 330,000;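 active = inhibition above its plate's threshold, mean inhibition of all tested compounds on the plate plus 3 SD, cut at about 37% in these data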
Target sequence (O43613 whole entry, looked up): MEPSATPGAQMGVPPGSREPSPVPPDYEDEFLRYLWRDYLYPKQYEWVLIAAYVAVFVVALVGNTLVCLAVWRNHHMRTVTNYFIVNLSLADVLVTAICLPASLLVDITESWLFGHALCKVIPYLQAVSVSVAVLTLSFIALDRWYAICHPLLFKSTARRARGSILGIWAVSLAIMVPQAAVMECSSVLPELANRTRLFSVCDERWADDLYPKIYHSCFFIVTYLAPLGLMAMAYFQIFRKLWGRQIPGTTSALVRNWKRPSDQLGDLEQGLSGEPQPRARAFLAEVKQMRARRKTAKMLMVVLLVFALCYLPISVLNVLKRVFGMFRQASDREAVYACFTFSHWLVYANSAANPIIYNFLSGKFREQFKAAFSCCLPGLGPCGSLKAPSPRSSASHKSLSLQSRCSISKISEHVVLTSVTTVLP
CHO parental Ca: counter-screen for OX1R antagonists: effect in parental CHO cells; hit rate 0.63% among 330,000; parental CHO-K1, ATP-induced calcium, Fluo-8 fluorescence; inhibition, % at 5.6 µM;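 active = inhibition above that plate's mean sample inhibition plus 3 SD, cut at about 26% in these data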
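Test system: untransfected parental CHO cell line; also added: ATP stimulus; dosing: 5.6 µM, single dose; signal: calcium-sensitive Fluo-8 fluorescence; measure: percent inhibition of ATP-evoked calcium rise, normalized to controls; benchmarks: low control ATP plus DMSO, high control DMSO only; replication: one well per compound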
OX1R antag-2: blocks the human orexin 1 receptor. OX1R-expressing cells, FRET antagonist read-out. inhibition, % at 6.6 µM. hit rate 1.8% among 330,000. AID 485270; in the data active = inhibition mostly above about 38%, no sharp cut-off; inactive = mostly below about 40%
TAAR1 antag: human TAAR1 antagonism | Q96RJ0 | CHO RD-HGA16 TAAR1, Fluo-8 calcium fluorescence, antagonist | inhibition, % at 3 µM | hit rate 1.5% among 360,000;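 active = inhibition above a per-plate cutoff, the mean inhibition of test compounds on that plate plus 3 SD, cut at about 49% in these data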
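System: CHO RD-HGA16 cells bearing hTAAR1. Reagent: EC80 β-phenethylamine stimulus. Schedule: seeding 17-24 h prior, 75-min 37 °C, 30-min RT dye loading. Signal: Fluo-8 intracellular calcium dye fluorescence, real-time kinetic reads. Read-out: % inhibition from peak post-agonist over basal fluorescence ratio. Benchmarks: vehicle wells and EC80 agonist wells. Replicates: n of 1.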
GPR7 antag: antagonists of human GPR7 (neuropeptides B/W receptor 1). P48145. GPR7-expressing cells, fluorescence antagonist assay. inhibition, % at 4.4 µM. hit rate 1.1% among 290,000. AID 1861; in the data active = inhibition above about 16%, passing the limit was not always enough;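 also: cells stimulated with the agonist NPW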
TAAR1 agonist: agonists of human TAAR1. hit rate 0.99% among 360,000. AID 624467. CHO RD-HGA16 TAAR1, Fluo-8 calcium fluorescence; vehicle wells 0%, saturating PEA agonist 100%. Q96RJ0. activation, % at 3 µM;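 active = activation above the mean activation of all test compounds in the run plus 3 SD, cut at about 38% in these data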
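Assay system – CHO-derived RD-HGA16 cells with stable Gα16 and human TAAR1 · Compound dosing – one-point dosing at 3 µM (nominal) · Incubation – 17-24 h seeding, 75 min 37 °C dye, 30 min RT · Measured by – kinetic Fluo-8 calcium fluorescence · Control set – DMSO vehicle as 0%, PEA at EC100 as 100% · Repeats – single well for each compound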
A number is an active result; i = inactive; nt = not tested or not shown. The list is not random: actives were taken first. Their share in the collection is about 4.6%.

SMILES	OX1R antag-1	CHO parental Ca	OX1R antag-2	TAAR1 antag	GPR7 antag	TAAR1 agonist
COc1ccc([N+](=O)[O-])c(S(=O)(=O)c2ccccc2)n1	i	i	i	i	20	i
CC1CCN(C(=O)C2CCN(S(=O)(=O)c3cccc4cccnc34)CC2)CC1	i	i	i	i	i	i
Cc1nnc(N/N=C/c2ccc(-c3ccccc3F)o2)n1N	i	i	56.7	i	i	i
COc1cccc2c1C(=O)c1c(O)c3c(c(O)c1C2=O)CC(O)(C(C)=O)CC3OC1CC(N(C)C)C(O)C(C)O1 (centres undefined)	nt	nt	nt	i	nt	i
CC(OC(=O)c1ccc([N+](=O)[O-])o1)C(=O)Nc1nc(-c2ccc(F)c(F)c2)cs1 (centres undefined)	nt	nt	nt	59	nt	i
Cc1ccccc1NS(=O)(=O)c1ccc(NC(=O)CSCc2ccc(Br)cc2)cc1	i	31	i	i	i	i
Oc1c(Br)cc(Br)cc1CNn1cnnc1	i	i	i	i	i	i
C=CCNc1cccc2c1S(=O)(=O)N[C@@H](CC(C)C)CO2	nt	nt	nt	i	nt	i
Cn1cc(Cc2ccc(C(=O)NCc3ccccc3)cn2)c2ccccc21	nt	nt	nt	i	nt	i
COc1cc(CN2CCC(C(=O)NC(c3ccccc3)c3ccsc3)CC2)cc(OC)c1 (centres undefined)	nt	nt	nt	i	nt	44
Cc1cc(C)c(N(C(=O)CN2C(=O)c3ccccc3S2(=O)=O)C(C(=O)NCC2CCCO2)c2ccc(F)cc2)c(C)c1 (centres undefined)	i	i	i	52	i	i
COc1c2ccoc2c(OC[C@@H](O)C(C)(C)O)c2oc(=O)ccc12	i	i	62	i	i	i
Cc1ccc(NC(=O)c2ccc3c(c2)C(=O)N(CC2CCCO2)C3=O)cc1C (centres undefined)	i	i	i	i	i	i
COC(=O)C1=C(C)N=C2SCCC(=O)N2C1c1ccc(OC(=O)c2ccco2)cc1 (centres undefined)	nt	nt	nt	i	i	i
O=C(NC(c1ccccc1)c1ccsc1)C1CCN(Cc2ccccc2)CC1 (centres undefined)	nt	nt	nt	i	nt	i
CCCN(CC(=O)Nc1cc(Cl)ccc1Cl)C(=O)/C=C/c1cc(OC)ccc1OC	i	i	43	i	nt	i
COc1cc(CNCCc2ccccc2)ccc1OCC(=O)NC(C)(C)C	i	i	i	i	i	67
Cc1ccccc1OCCOC(=O)c1ccc(S(=O)(=O)N2CCCC2)cc1	i	30	i	i	nt	i
Cc1n[nH]c(C)c1CCCCOc1ccccc1[N+](=O)[O-]	i	48.0	58.8	i	i	i
O=C(OCc1cn([C@@H]2CN(Cc3cccs3)[C@@H](c3ccc(Cl)cc3)C[C@H]2O)nn1)c1ccccc1	nt	nt	nt	i	nt	i
O=C(Nc1cccc(C(F)(F)F)c1)c1csc(-c2ccncc2)n1	i	i	i	i	i	i
CN(c1ccccc1)S(=O)(=O)c1ccc(NC(=O)CC(=O)c2ccccc2)cc1	nt	nt	nt	i	nt	i
CC(C)C(C(=O)Nc1ccncc1)c1ccc(Cl)cc1 (centres undefined)	i	i	i	i	i	54
Cc1c(NS(=O)(=O)c2cccc3nsnc23)c(=O)n(-c2ccccc2)n1C	i	i	77	i	i	i
NC(CCc1ccccc1)c1csc(NC(=O)Nc2cccc(Cl)c2)n1 (centres undefined)	nt	nt	nt	i	nt	39.0
SMILES	OX1R antag-1	CHO parental Ca	OX1R antag-2	TAAR1 antag	GPR7 antag	TAAR1 agonist
CCOC(=O)c1ccc(N2CCN(c3ccccc3F)CC2)c(NC(=O)Nc2ccccc2)c1	i	39	i	i	i	i
CCC1CCCCN1C(=O)COC(=O)c1cncc(Br)c1 (centres undefined)	nt	nt	nt	i	nt	i
Cc1cc(C(=O)OC(C)C(=O)Nc2nc(-c3ccccc3)cs2)c(C)o1 (centres undefined)	i	i	i	i	i	i
O=C(CN1CCN(Cc2ccccc2)CC1)N=Nc1c(O)[nH]c2ccccc12	i	i	i	i	i	i
O=C(Nc1ccc2c(c1)OCO2)c1ccc2nc([C@@H]3O[C@H](CO)[C@H](O)[C@H](O)[C@H]3O)[nH]c2c1	nt	nt	nt	i	nt	i
COC(=O)[C@H](CC(C)C)NS(=O)(=O)c1ccc(F)cc1Br	nt	nt	nt	i	nt	i
CCN(CC)S(=O)(=O)c1cccc(NC(=O)CSc2nc3ccccc3[nH]2)c1	44	31	53	i	i	i
O=C(CSc1nnc(Cn2nnc3ccccc32)o1)N(Cc1ccc(Cl)cc1)c1ccccc1	52.6	66.3	75.5	i	i	i
O=C(NCCc1ccccc1)c1ccc(-n2cnnn2)cc1	i	i	i	i	18.2	i
O=C(C(=O)N1CCN(c2ccccc2F)CC1)c1cn(CC(=O)N2CCCC2)c2ccccc12	nt	nt	nt	i	nt	i
CCN(CC)c1c(C)nc2ccc(C(=O)N3CCN(C(=O)c4ccco4)CC3)cn12	nt	nt	nt	i	nt	i
CN1CCN(S(=O)(=O)c2ccc(NC(=O)c3ccc(Br)s3)cc2)CC1	i	i	i	i	18.0	i
O=C1c2c(-c3ccc(Br)cc3)noc2CCN1Cc1cn(-c2ccc(Cl)cc2)nn1	nt	nt	nt	i	nt	i
CC(=O)N1N=C(c2ccc(C)c([N+](=O)[O-])c2)OC1(C)C	i	i	i	i	i	i
CC(=O)N1CCc2cc(S(=O)(=O)C(C)CC(=O)Nc3ccc(OC(F)(F)F)cc3)ccc21 (centres undefined)	i	i	i	i	i	i
Cc1c(C(=O)OCC(=O)N2CC(C)CC(C)C2)oc2ccccc12 (centres undefined)	i	i	69.9	i	nt	i
O=C(Oc1ccc(-c2cn3c(n2)SCC3)cc1)c1ccccc1	i	i	i	i	18	i
COc1ccc(-c2sc3ccccc3c2-c2ccc(OCCN(C)C)cc2)cc1	70.2	50.4	i	i	nt	i
COc1ccc(-n2nc([N+](=O)[O-])c(=NCc3ccco3)n2O)cc1	i	i	i	i	i	i
COc1ccc(N2C(=O)c3[nH]nc(-c4ccccc4)c3C2c2cccc(C(F)(F)F)c2)cc1 (centres undefined)	nt	nt	nt	i	nt	i
COc1ccc(CCCNC(=O)C2Cc3c(-c4cccc(C(C)=O)c4)ccnc3O2)cc1 (centres undefined)	nt	nt	nt	i	nt	i
COCCNc1oc(Cc2cccc3ccccc23)nc1C#N	i	i	i	i	i	i
CN(C)C(=O)COC(=O)/C=C/c1ccccc1[N+](=O)[O-]	i	i	39	i	i	i
COc1ccc2oc3c(ccc[n+]3C)c(=O)c2c1	nt	nt	nt	i	nt	i
COc1ccc(CC2=CC(=O)c3ccccc3C2=O)cc1	i	i	39	i	i	i
O=C(NC1CCCC1)c1ccc([N+](=O)[O-])s1	i	i	61.1	i	i	i
CC1CCCCC1NS(=O)(=O)c1ccc2c(c1)CC(=O)N2C (centres undefined)	i	i	i	i	i	i
